Results reported in ChEMBL document CHEMBL3808369, “Identification of Cyproheptadine as an Inhibitor of SET Domain Containing Lysine Methyltransferase 7/9 (Set7/9) That Regulates Estrogen-Dependent Transcription” (J Med Chem, 2016).
Active and inactive are the calls of the source. No cut-off for these calls is given here.

Tests used:
[1] = molecular target: T1, Histone-lysine N-methyltransferase SETD7 (Homo sapiens, UniProt Q8WTS6); experiment: Inhibition of recombinant Set7/9 (unknown origin) expressed in Escherichia coli BL21 (DE3) using biotinylated histone H3-derived peptide/SAM as substrate by alphaLISA
T1 sequence (Q8WTS6 whole entry): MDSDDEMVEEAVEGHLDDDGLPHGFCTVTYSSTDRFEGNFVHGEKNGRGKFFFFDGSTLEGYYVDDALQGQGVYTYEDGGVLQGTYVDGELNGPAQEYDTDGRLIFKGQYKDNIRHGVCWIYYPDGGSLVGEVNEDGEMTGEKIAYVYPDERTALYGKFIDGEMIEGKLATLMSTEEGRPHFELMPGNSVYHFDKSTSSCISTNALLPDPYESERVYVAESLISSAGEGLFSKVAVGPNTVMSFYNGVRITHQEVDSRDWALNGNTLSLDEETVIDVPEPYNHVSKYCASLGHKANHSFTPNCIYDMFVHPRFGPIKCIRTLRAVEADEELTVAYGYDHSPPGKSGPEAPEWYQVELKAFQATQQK

[2] = tested on: MCF7; experiment: Antitumor activity against Fucci introduced human MCF7 cells xenografted in Balb/c-nu/nu mouse at 20 mg/kg, ip qd administered as single dose; assay type: functional, organism-based
Procedure, shortened: (§1)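 Female Balb/C-nu/nu mice, 7 weeks old, carried mammary Fucci-MCF7 xenografts (about 2 × 10^7 cells) grown to about 100 mm3. A single ip dose of 20 mg/kg in saline with 10% ethanol was given on day 1; a vehicle group ran alongside. Caliper tumor volume (a2b)/2 and body weight were recorded every 3 or 4 days to day 15. Tumor volume relative to day 1; six mice, mean ± SE.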

[3] = tested on: Mus musculus; experiment: Effect on body weight in Balb/c-nu/nu mouse xenografted with Fucci introduced human MCF7 cells at 20 mg/kg, ip qd administered as single dose; assay type: ADME, organism-based; details: in vivo; procedure, shortened: as §1
[4] = molecular target: T2, Histone-lysine N-methyltransferase SETD7 (Homo sapiens) (UniProt Q8WTS6); experiment: Inhibition of Set7/9 in human MCF7 cells assessed as reduction of ERalpha expression after 48 hrs by immunoblotting analysis; assay type: cell-based
T2 sequence (whole entry): T1 sequence (Q8WTS6 whole entry)
Procedure, shortened: (§2)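 MCF7 cells (1 × 10^5 per well) treated either with a concentration series for 48 h or with 43 μM over a time course. RIPA-sonicated lysates were immunoblotted for ERα with enhanced chemiluminescence readout.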

[5] = molecular target: T2, Histone-lysine N-methyltransferase SETD7 (Homo sapiens); experiment: Inhibition of Set7/9 in human MCF7 cells assessed as reduction of ERalpha expression at 43 uM by immunoblotting analysis; assay type: cell-based; details: TDE = time-dependent effect; procedure, shortened: as §2
[6] = tested on: MCF7; experiment: Effect on ERalpha mRNA expression in human MCF7 cells at 4.3 to 43 uM after 48 hrs by RT-PCR analysis; assay type: functional, cell-based
Procedure, shortened: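 MCF7 cells were treated with or without compound for 48 h. Total RNA was isolated with TRIzol. ERα and GAPDH mRNA levels were measured by semiquantitative RT-PCR.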

[7] = molecular target: T3, Histone-lysine N-methyltransferase EHMT2 (Homo sapiens) (UniProt Q96KQ7); experiment: Inhibition of G9a (unknown origin) by AlphaELISA
T3 sequence (whole entry): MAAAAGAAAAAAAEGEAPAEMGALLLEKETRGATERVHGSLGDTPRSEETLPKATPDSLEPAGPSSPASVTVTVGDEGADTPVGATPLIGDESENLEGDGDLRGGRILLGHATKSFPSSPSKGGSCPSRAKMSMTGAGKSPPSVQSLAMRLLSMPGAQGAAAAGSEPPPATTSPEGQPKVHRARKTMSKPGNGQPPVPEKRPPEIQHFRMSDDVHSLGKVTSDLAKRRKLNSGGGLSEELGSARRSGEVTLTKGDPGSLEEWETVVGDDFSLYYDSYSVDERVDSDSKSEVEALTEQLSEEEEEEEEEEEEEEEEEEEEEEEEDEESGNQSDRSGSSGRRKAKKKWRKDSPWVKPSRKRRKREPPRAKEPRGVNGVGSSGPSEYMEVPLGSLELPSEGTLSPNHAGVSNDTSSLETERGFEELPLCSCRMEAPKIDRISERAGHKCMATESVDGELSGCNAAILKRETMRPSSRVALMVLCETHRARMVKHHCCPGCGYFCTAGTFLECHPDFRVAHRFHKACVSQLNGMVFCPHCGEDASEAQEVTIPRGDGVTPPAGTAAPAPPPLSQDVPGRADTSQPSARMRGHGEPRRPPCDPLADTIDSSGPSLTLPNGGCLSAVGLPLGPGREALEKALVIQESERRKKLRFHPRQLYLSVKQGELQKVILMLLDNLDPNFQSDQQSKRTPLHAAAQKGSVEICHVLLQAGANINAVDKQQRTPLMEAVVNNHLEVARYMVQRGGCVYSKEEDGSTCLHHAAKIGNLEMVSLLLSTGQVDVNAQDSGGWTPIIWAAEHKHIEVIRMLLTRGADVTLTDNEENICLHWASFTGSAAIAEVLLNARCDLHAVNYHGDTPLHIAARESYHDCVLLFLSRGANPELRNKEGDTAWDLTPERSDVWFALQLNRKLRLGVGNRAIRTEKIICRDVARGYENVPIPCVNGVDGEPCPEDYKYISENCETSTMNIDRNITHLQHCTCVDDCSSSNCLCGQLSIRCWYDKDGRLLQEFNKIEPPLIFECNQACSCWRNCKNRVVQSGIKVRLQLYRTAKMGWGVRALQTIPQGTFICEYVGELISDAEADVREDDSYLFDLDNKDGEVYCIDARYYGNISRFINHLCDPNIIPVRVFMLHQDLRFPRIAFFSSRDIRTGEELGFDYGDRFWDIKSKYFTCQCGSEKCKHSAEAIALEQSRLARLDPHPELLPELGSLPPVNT

[8] = molecular target: T4, N-lysine methyltransferase KMT5A (Homo sapiens) (UniProt Q9NQR1); experiment: Inhibition of Set8 (unknown origin) by AlphaELISA
T4 sequence (whole entry): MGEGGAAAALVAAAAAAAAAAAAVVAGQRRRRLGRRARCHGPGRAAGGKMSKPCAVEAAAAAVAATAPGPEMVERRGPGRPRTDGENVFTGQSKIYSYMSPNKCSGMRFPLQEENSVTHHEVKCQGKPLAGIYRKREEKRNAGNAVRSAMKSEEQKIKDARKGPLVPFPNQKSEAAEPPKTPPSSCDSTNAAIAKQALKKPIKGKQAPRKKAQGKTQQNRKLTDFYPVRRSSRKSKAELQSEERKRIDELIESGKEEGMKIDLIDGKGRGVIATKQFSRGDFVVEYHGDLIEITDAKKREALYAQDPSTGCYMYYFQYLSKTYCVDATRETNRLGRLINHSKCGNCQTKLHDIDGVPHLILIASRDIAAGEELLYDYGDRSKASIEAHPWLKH

[9] = molecular target: Histone-lysine N-methyltransferase, H3 lysine-79 specific (Homo sapiens) (UniProt Q8TEK3); experiment: Inhibition of Dot1L (unknown origin) by AlphaELISA
[10] = molecular target: T2, Histone-lysine N-methyltransferase SETD7 (Homo sapiens); experiment: Inhibition of Set7/9 in human MCF7 cells assessed as suppression of beta-estradiol-induced pS2 mRNA expression at 14 to 43 uM preincubated for 24 hrs followed by beta-estradiol addition measured after 24 hrs by RT-PCR analysis

Chain of Histone-lysine N-methyltransferase, H3 lysine-79 specific (Homo sapiens) (Q8TEK3 whole entry, looked up): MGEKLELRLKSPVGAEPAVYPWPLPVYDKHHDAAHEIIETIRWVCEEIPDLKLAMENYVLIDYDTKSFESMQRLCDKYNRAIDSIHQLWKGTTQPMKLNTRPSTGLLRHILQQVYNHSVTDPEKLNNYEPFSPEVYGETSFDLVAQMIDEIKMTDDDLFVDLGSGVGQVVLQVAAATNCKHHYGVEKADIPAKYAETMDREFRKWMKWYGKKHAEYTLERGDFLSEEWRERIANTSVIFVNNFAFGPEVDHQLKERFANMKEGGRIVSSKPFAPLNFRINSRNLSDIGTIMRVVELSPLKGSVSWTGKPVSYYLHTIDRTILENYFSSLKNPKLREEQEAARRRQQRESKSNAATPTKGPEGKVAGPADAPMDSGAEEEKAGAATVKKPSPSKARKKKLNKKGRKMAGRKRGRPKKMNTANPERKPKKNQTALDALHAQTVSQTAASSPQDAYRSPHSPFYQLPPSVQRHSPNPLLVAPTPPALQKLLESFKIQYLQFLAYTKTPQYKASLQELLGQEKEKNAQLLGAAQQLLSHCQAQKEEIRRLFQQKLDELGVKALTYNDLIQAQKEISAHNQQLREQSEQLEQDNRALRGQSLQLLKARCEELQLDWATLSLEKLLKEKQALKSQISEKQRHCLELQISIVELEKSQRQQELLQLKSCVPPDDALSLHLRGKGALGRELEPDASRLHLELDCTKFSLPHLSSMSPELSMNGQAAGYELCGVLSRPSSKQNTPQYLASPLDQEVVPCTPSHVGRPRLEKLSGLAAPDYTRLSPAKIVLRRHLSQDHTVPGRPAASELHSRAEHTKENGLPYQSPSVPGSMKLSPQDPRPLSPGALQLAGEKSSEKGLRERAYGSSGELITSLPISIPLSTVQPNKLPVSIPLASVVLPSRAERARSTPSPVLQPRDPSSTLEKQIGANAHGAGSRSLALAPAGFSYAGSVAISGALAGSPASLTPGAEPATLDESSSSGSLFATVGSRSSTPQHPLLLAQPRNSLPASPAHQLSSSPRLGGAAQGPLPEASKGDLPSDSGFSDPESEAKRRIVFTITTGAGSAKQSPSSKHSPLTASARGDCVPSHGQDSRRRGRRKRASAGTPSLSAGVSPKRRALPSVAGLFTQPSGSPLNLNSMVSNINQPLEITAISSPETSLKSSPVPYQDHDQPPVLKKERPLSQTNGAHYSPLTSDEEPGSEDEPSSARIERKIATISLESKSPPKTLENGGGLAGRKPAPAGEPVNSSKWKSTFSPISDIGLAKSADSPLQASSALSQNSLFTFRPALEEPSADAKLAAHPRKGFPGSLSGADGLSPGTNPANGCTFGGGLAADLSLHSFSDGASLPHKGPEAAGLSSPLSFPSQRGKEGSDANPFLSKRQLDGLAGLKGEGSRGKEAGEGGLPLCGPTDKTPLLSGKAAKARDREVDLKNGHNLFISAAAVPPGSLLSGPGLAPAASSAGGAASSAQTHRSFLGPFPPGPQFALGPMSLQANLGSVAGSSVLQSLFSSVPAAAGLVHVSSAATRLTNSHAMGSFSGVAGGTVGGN

`CN1CCC(=C2c3ccccc3C=Cc3ccccc32)CC1` [CYPROHEPTADINE] was tested, and the IC50 [1] was 1000 nM, the TGI [2] was “Active” and the Activity [3] was “Non-toxic”. For the same compound, the inhibition [4] was “Dose-dependent effect”, the inhibition [5] was “tde” and the Activity [6] was “inactive”. For the same compound, the inhibition [7] was “Active”, the inhibition [8] was “Active” and the inhibition [9] was “Active”. The inhibition [10] was “Active”.
